According to ChEMBL document CHEMBL1649390, “New (RS)-benzoxazepin-purines with antitumour activity: The chiral switch from (RS)-2,6-dichloro-9-[1-(p-nitrobenzenesulfonyl)-1,2,3,5-tetrahydro-4,1-benzoxazepin-3-yl]-9H-purine” (Eur J Med Chem, 2011):

How the values were obtained:
MDA-MB-231 [1] = assay: Cell cycle arrest in human MDA-MB-231 cells assessed as accumulation at S phase after 48 hrs using propidium iodide staining by flow cytometry (reference value: 26.35 +/- 0.03 %); format: functional
MCF7 [2] = assay: Induction of apoptosis in human MCF7 cells assessed as necrotic cells at IC50 concentration after 24 hrs using V-FITC and propidium iodide staining by flow cytometry (reference value: 9.55 +/- 0.21 %); format: functional
MDA-MB-231 [3] = assay: Cell cycle arrest in human MDA-MB-231 cells assessed as accumulation at G2/M phase after 48 hrs using propidium iodide staining by flow cytometry (reference value: 31.59 +/- 0.03 %); format: functional
MCF7 [4] = assay: Induction of apoptosis in human MCF7 cells assessed as late apoptotic cells at IC50 concentration after 24 hrs using V-FITC and propidium iodide staining by flow cytometry (reference value: 0.03 +/- 0.01 %); format: functional
[5] = Cell cycle arrest in human MCF10A cells assessed as accumulation at G0/G1 phase after 48 hrs using propidium iodide staining by flow cytometry (reference value: 65.70 +/- 1.14 %); format: ADME, cell-based; details: mcf-10a
MDA-MB-231 [6] = assay: Cytotoxicity against human MDA-MB-231 cells expressing high level of p53 […]; format: functional, cell-based
[7] = Cell cycle arrest in human MCF10A cells assessed as accumulation at S phase after 48 hrs using propidium iodide staining by flow cytometry (reference value: 21.78 +/- 0.46 %); format: ADME, cell-based; details: mcf-10a
MCF7 [8] = assay: Cell cycle arrest in human MCF7 cells assessed as accumulation at S phase after 48 hrs using propidium iodide staining by flow cytometry (reference value: 8.55 +/- 0.40 %); format: functional
MDA-MB-231 [9] = assay: Cell cycle arrest in human MDA-MB-231 cells assessed as accumulation at G0/G1 phase after 48 hrs using propidium iodide staining by flow cytometry (reference value: 42.06 +/- 0.01 %); format: functional
Mus musculus [10] = assay: Acute toxicity in BALB/c mouse assessed as mortality up to 200 mg/kg, ip after 2 weeks; format: organism-based; parameters: dose 200 mg/kg, route intraperitoneal; details: in vivo, 336 h
Procedure, shortened: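 Six-week-old female BALB/c mice (about 20 g) were given a single i.p. bolus at 50, 75, 100, 150 and 200 mg/kg (n = 25), dissolved in 0.25 mL of 0.9% NaCl/DMSO. Vehicle controls received saline or DMSO alone. Mice were weighed and scored twice weekly for 2 weeks for systemic toxicity (listlessness, weight loss) and local toxicity (alopecia, skin reaction, leg motility).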

MCF7 [11] = assay: Induction of apoptosis in human MCF7 cells assessed as cell viability at IC50 concentration after 24 hrs using V-FITC and propidium iodide staining by flow cytometry (reference value: 90.42 +/- 0.63 %); format: functional
MCF7 [12] = assay: Cell cycle arrest in human MCF7 cells assessed as accumulation at G2/M phase after 48 hrs using propidium iodide staining by flow cytometry (reference value: 1.57 +/- 2.12 %); format: functional
[13] = Cell cycle arrest in human MCF10A cells assessed as accumulation at G2/M phase after 48 hrs using propidium iodide staining by flow cytometry (reference value: 12.55 +/- 0.68 %); format: ADME, cell-based; details: mcf-10a
MCF7 [14] = assay: Induction of apoptosis in human MCF7 cells assessed as necrotic cells at IC50 concentration after 48 hrs using V-FITC and propidium iodide staining by flow cytometry (reference value: 12.61 +/- 7.50 %); format: functional
MCF7 [15] = assay: Induction of apoptosis in human MCF7 cells assessed as early apoptotic cells at IC50 concentration after 48 hrs using V-FITC and propidium iodide staining by flow cytometry relative to control; format: functional
MCF7 [16] = assay: Induction of apoptosis in human MCF7 cells assessed as viable cells at IC50 concentration after 48 hrs using V-FITC and propidium iodide staining by flow cytometry (reference value: 86.26 +/- 7.25 %)
[17] = Therapeutic index, ratio of IC50 for human MCF10A cells to IC50 for human MCF7 cells expressing wild type p53 and ras mutant; format: cell-based; details: MCF10A cells versus MCF7 cells (wild type p53, ras mutant), read-out: Ratio IC50
Procedure, shortened: (§1)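 Ratio of IC50 in non-tumour MCF-10A to IC50 in the tumour line, both from the SRB growth assay described for cytotoxicity.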

MCF7 [18] = assay: Induction of apoptosis in human MCF7 cells assessed as late apoptotic cells at IC50 concentration after 24 hrs using V-FITC and propidium iodide staining by flow cytometry (reference value: 1.11 +/- 0.24 %); format: functional
Mus musculus [19] = assay: Acute toxicity in BALB/c mouse assessed as mortality up to 50 mg/kg, po after 2 weeks; format: organism-based; parameters: dose 50 mg/kg, route oral; details: in vivo, 336 h
Procedure, shortened: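 Female BALB/c mice, six weeks old (about 20 g), were dosed once by gavage at 0.05, 0.5, 5 and 50 mg/kg (n = 25) in 0.25 mL of 0.9% NaCl/DMSO. Controls received saline or DMSO alone. Body weight and signs of systemic toxicity (listlessness, weight loss) and local toxicity (alopecia, skin reaction, leg motility) were checked twice weekly over 2 weeks.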

[20] = Cytotoxicity against human MCF10A cells […] by SRB assay; format: cell-based; details: MCF-10A
MCF7 [21] = assay: Induction of apoptosis in human MCF7 cells assessed as early apoptotic cells at IC50 concentration after 24 hrs using V-FITC and propidium iodide staining by flow cytometry relative to control; format: functional
[22] = Therapeutic index, ratio of IC50 for human MCF10A cells to IC50 for human MDA-MB-231 cells expressing high level of p53; format: cell-based; details: MCF10A cells versus MDA-MB-231 cells (high level of p53), read-out: Ratio IC50; procedure, shortened: as §1
MCF7 [23] = assay: Cytotoxicity against human MCF7 cells expressing wild type p53 and ras mutant […]; format: functional, cell-based
MCF7 [24] = assay: Cell cycle arrest in human MCF7 cells assessed as accumulation at G0/G1 phase after 48 hrs using propidium iodide staining by flow cytometry (reference value: 89.88 +/- 1.73 %); format: functional

Compound `O=[N+]([O-])c1ccc(S(=O)(=O)N2CC(n3cnc4c(Cl)nc(Cl)nc43)OCc3ccccc32)cc1` (racemic) has an Activity (MDA-MB-231 [1]) of 29.36%, an Activity (MCF7 [2]) of 4.93% and an Activity (MDA-MB-231 [3]) of 25.4%. For the same compound, the Activity (MCF7 [4]) was 0.23%, the Activity [5] was 65.94% and the IC50 (MDA-MB-231 [6]) was 166 nM. The Activity [7] was 22.14%, the Activity (MCF7 [8]) was 8.55% and the Activity (MDA-MB-231 [9]) was 45.4%. The Activity (Mus musculus [10]) was “Non-toxic”, the Activity (MCF7 [11]) was 94.16% and the Activity (MCF7 [12]) was 1.57%. It also gave an Activity [13] of 11.92%, an Activity (MCF7 [14]) of 16.13% and an Activity (MCF7 [15]) of 23.38%. For the same compound, the viability (MCF7 [16]) was 46.65%, the selectivity ratio [17] was 5.14 and the Activity (MCF7 [18]) was 13.84%. The Activity (Mus musculus [19]) was “Non-toxic”, the IC50 [20] was 1820 nM and the Activity (MCF7 [21]) was 0.66%. The selectivity ratio [22] was 11, the IC50 (MCF7 [23]) was 355 nM and the Activity (MCF7 [24]) was 87.2%.
